Reference: ChEMBL document CHEMBL1152644, “Synthesis of isoquinolinone-based tetracycles as poly (ADP-ribose) polymerase-1 (PARP-1) inhibitors” (Bioorg Med Chem, 2009)
Where a name gives a salt, the structure may show the parent alone.

Key:
[1] = system: DU-145; experiment: Cytotoxicity against human DU145 cells at 10 uM by MTT assay; type: functional
[2] = target: Poly [ADP-ribose] polymerase 1 (Homo sapiens, UniProt P09874); experiment: Inhibition of PARP1
[3] = system: HCT-116; experiment: Induction of temozolomide-induced cytotoxicity in human HCT116 cells assessed as potentiation factor, ratio of cytotoxic IC50 for temozolomide alone to cytotoxic IC50 temozolomide in presence of drug; type: functional
Outline: (§1)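 HCT116 cells in RPMI 1640 with 10% FBS at 37 °C under 5% CO2 were seeded at 3 x 10^4 cells/well and grown overnight. On day 2, medium was replaced with graded temozolomide or etoposide, with or without PARP-1 inhibitor at 0.5 µM. On day 4, CCK-8 was added for 4 h and A450 read. IC50 came from four-parameter logistic fits. Potentiation factor = IC50 (agent alone)/IC50 (agent + inhibitor); mean±S.D. of ≥3 independent experiments.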

[4] = system: HCT-116; experiment: Induction of etoposide-induced cytotoxicity in human HCT116 cells assessed as potentiation factor, ratio of cytotoxic IC50 for etoposide alone to cytotoxic IC50 etoposide in presence of drug; type: functional; outline: as §1
[5] = system: HCT-116; experiment: Cytotoxicity against human HCT116 cells after 2 days; details: HCT-116, 48 h

Poly [ADP-ribose] polymerase 1, sequence (P09874 whole entry): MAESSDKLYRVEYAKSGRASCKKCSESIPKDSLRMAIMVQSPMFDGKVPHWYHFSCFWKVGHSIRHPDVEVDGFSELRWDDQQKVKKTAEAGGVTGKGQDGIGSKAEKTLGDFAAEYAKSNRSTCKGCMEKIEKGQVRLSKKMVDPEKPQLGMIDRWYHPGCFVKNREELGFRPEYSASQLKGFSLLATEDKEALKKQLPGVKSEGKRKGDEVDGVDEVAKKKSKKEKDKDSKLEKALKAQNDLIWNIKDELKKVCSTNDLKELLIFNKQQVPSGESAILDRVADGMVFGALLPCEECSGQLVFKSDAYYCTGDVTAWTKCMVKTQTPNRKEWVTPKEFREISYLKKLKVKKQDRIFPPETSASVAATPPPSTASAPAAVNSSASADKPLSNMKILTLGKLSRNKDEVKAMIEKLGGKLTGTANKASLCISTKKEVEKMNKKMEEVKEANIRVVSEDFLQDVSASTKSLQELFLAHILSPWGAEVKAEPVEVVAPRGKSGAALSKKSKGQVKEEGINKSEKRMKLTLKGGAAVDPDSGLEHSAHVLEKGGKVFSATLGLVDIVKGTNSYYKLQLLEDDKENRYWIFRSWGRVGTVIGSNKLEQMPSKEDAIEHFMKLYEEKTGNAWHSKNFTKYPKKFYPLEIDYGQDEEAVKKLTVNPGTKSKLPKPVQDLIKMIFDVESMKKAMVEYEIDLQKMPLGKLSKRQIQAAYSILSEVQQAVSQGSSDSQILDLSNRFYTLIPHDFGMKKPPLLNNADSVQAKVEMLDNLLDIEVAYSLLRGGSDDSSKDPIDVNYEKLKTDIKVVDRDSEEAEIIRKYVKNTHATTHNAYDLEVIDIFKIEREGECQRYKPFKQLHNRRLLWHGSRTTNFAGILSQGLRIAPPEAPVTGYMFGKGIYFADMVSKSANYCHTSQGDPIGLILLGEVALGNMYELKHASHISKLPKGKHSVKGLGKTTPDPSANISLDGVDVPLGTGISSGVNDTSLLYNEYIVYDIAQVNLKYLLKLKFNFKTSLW

Structure (SMILES) | inhibition at 10 µM [1] | IC50 [2] | PF50 [3] | PF50 [4] | IC50 [5]
O=c1[nH]c2c(nc3cc(Cl)ccn32)c2ccccc12 | 11.4% | 5.87 µM | – | – | –
Cc1cc(C)n2c(c1)nc1c3ccccc3c(=O)[nH]c12 | 38.5% | > 100 µM | – | – | –
O=c1[nH]c2c(nc3cnccn32)c2ccccc12 | 18.7% | 3.23 µM | – | – | –
O=c1[nH]c2c(nc3ccc(Br)cn32)c2ccccc12 | 6.8% | 12.1 µM | – | – | –
COc1cccc2c1C(=O)c1c(O)c3c(c(O)c1C2=O)C[C@@](O)(C(=O)CO)C[C@@H]3O[C@H]1C[C@H](N)[C@H](O)[C@H](C)O1 [DOXORUBICIN HYDROCHLORIDE] | 70.3% | – | – | – | –
O=c1[nH]c2c(nc3ccc(Cl)cn32)c2ccccc12 | 0.2% | 14.8 µM | – | – | –
O=c1[nH]c2c(nc3cc(S(=O)(=O)NCCCN4CCOCC4)ccn32)c2ccccc12 | – | 0.036 µM | – | – | –
O=c1[nH]c2c(nc3c4ccccc4ccn32)c2ccccc12 | 25.5% | 4.11 µM | – | – | –
Cc1ccn2c(c1)nc1c3ccccc3c(=O)[nH]c12 | 0% | 0.47 µM | 1.7 | 1.7 | –
O=c1[nH]c2c(nc3ncccn32)c2ccccc12 | 14.2% | 5.78 µM | – | – | –
Cc1ccn2c(n1)nc1c3ccccc3c(=O)[nH]c12 | 27.7% | 0.56 µM | 1.1 | 1.2 | –
COc1cc([C@@H]2c3cc4c(cc3[C@@H](O[C@@H]3O[C@@H]5CO[C@@H](C)O[C@H]5[C@H](O)[C@H]3O)[C@H]3COC(=O)[C@H]23)OCO4)cc(OC)c1O [ETOPOSIDE] | 72.1% | – | – | – | 14.4 µM
O=C1NCCc2c(OCCCCN3CCCCC3)cccc21 | – | 10.8 µM | – | – | –
COc1cc2nc3c4ccccc4c(=O)[nH]c3n2cn1 | 0% | > 100 µM | – | – | –
O=c1[nH]c2c(nc3ccccn32)c2ccccc12 | 7.9% | 0.85 µM | – | – | –
Cc1ccc2nc3c4ccccc4c(=O)[nH]c3n2c1 | 19.2% | 4.27 µM | – | – | –
Cn1nnc2c(C(N)=O)ncn2c1=O [TEMOZOLOMIDE] | – | – | – | – | 4.34 µM
Cc1cccc2nc3c4ccccc4c(=O)[nH]c3n12 | 25.6% | > 100 µM | – | – | –
CC[C@@]1(O)C(=O)OCc2c1cc1n(c2=O)Cc2cc3ccccc3nc2-1 [CAMPTOTHECIN] | 69.4% | – | – | – | –
Cc1cccn2c1nc1c3ccccc3c(=O)[nH]c12 | 9.1% | 3.31 µM | – | – | –
